KCNQ1 block – blocks the human KCNQ1 potassium channel | P51787 | CHO-K1 KCNQ1, FluxOR thallium flux fluorescence; stronger effect = higher value | B-score at 10 µM | 1.3% of 310,000 active | AID 2642;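 active = compounds whose thallium flux B-score, printed positive for inhibition, exceeds three library SD while starting fluorescence stays within three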;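 note: channel opened by potassium depolarization with thallium stimulus after 20 min compound exposure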
KCNK9 inh – inhibitors of human KCNK9 two-pore domain potassium channel | Q9NPC2 | HEK293 KCNK9, FluxOR thallium flux fluorescence; stronger effect = lower value | B-score at 10 µM | 1.2% of 310,000 active | AID 488922;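 active = ratio B-score over 3 SD below the library mean, with starting fluorescence within 5 SD of its mean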;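 note: negative B-score means less thallium flux so channel inhibition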
Target sequence (Q9NPC2 whole entry, looked up, the tested form may be a part): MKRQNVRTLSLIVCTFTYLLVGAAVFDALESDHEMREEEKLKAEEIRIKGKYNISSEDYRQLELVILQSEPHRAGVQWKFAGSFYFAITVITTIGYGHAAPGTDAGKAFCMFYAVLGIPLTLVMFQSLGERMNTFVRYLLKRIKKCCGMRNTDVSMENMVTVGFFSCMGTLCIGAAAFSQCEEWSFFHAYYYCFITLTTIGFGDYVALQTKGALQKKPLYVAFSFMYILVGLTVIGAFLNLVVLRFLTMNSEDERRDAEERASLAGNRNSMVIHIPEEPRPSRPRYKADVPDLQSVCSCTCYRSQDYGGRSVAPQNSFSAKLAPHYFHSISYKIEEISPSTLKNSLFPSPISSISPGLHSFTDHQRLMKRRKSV
hERG protect – compounds protecting human hERG from proarrhythmic drug block. activation (rescue from dofetilide block), less the hit threshold, % at 10 µM. 0.51% of 310,000 active. CHO-hERG, FluxOR thallium flux, dofetilide IC70 present;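 active = activation above the mean of controls blocked by dofetilide plus 5 SD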;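 note: thallium influx through hERG after potassium depolarization seen as dye fluorescence rise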
Kir21 inh – inhibitors of mouse Kir2.1 inward-rectifier potassium channel. HEK293-Kir2.1, FluxOR thallium flux fluorescence; stronger effect = lower value. B-score at 10 µM. 0.85% of 310,000 active. AID 1672;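 active = fluorescence ratio B-score at or below minus 3 SD of library scores, with starting-brightness B-score within 2 SD, cut at about -4.2 in these data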;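 note: channel flux triggered by added potassium and thallium sulfate stimulus; B-score of peak minus minimum fluorescence over baseline after thallium stimulus; more negative B-score means stronger Kir2.1 block with less thallium influx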
KCNK3 inh – human KCNK3 channel inhibition, primary screen; O14649; CHO-KCNK3 thallium flux, FluxOR fluorescence; stronger effect = lower value; B-score at 10 µM; AID 602410; 0.84% of 340,000 active;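 active = B-score under library mean minus 4 SD, starting fluorescence ratio at most library mean plus 5 SD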;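 note: more negative B-score means stronger inhibition of thallium flux through KCNK3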
KCNQ1 act – human KCNQ1 channel potentiation or activation. CHO-K1 KCNQ1, thallium flux FluxOR fluorescence; stronger effect = higher value. AID 2648. B-score at 10 µM. 0.35% of 310,000 active;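 active = fluorescence ratio B-score, a plate-corrected score, at least three library SD, with initial intensity B-score within 5 SD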
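System: Stable KCNQ1 CHO-K1 line | Incubation: 90 min dye loading and 20 min compound exposure, both at room temperature | Measure: Ratio B score | Medium: Assay buffer for compound exposure, DMSO matched across wells | Compound dosing: Single-concentration screen | Probe or stimulus: K+/Tl+ depolarizing stimulus | Measured by: Kinetic FluxOR fluorescence, 10 s baseline plus 110 s post-stimulus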
KCNK9 block conf – human KCNK9 inhibitor confirmation. shares compounds with KCNK9 inh. HEK293 KCNK9 cells, FluxOR thallium flux fluorescence. inhibition, % at 10 µM. 43% of 4,900 active;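 active = thallium signal inhibited by more than 5 SD of the compound-free buffer control wells, on both duplicate plates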;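 note: 0% = assay buffer control wells without compound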
Kir2-1 spec – selectivity of KCNK9 modulators against mouse Kir2.1 | inhibition, % at 10 µM | 4% of 4,900 active | Kir2.1 cells, FluxOR thallium flux fluorescence | shares compounds with KCNK9 inh;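 active = thallium signal drop more than 5 SD beyond the mean of the no-compound control wells, seen in both duplicate plates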;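 note: signal is fluorescence rise after thallium addition divided by baseline fluorescence; plate controls were assay buffer only for no effect and full block by chlorpromazine control for full effect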
KCNK9 uninduced – second counter-screen for KCNK9 modulators: effect in non-induced cells | shares compounds with KCNK9 inh | 40% of 4,900 active | non-induced KCNK9-HEK293, FluxOR thallium flux | AID 492997 | inhibition, % at 10 µM;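 active = thallium signal drop beyond 5 SD of the untreated control mean, on both duplicate plates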;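 note: plate controls were buffer only IC0 wells for no effect and SID17386958 at its maximal inhibitory level for full effect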
* marks the source's active call; other numbers are inactive results; i = inactive; . = not tested or not shown. Only some compounds are listed: those with a hit (about 3.8% of all), similar ones and a draw of the others.

SMILES	KCNQ1 block	KCNK9 inh	hERG protect	Kir21 inh	KCNK3 inh	KCNQ1 act	KCNK9 block conf	Kir2-1 spec	KCNK9 uninduced
C=CCN1c2ccccc2[C@]23C[C@@H](C(=O)OC)N(C(=O)NCCC)C2=NC(C(=O)OC)=C(C(=O)OC)[C@H]13	i	-9.3*	-3	0.85	i	i	32%*	i	30%*
O=[N+]([O-])c1cccc(-c2ccc(C(=S)N3CCN(c4ccccc4)CC3)o2)c1	i	-8.3*	-12	0.88	i	i	33%*	i	42%*
O=[N+]([O-])c1ccc2c(c1)nc(CO)n2Cc1ccccc1	i	i	-3	-1.3	i	i	.	.	.
Cc1ccc(SCC(=O)O/N=C(\N)c2ccc([N+](=O)[O-])cc2)cc1	i	i	-10	-0.87	i	i	i	i	i
Cc1cc(OCCN2CCC(Cc3ccccc3)CC2)ccc1[N+](=O)[O-]	i	i	-13	-2.9	i	i	i	i	i
CCN(CC)C(=O)c1oc2ccc(S(=O)(=O)N3CC(C)CC(C)C3)cc2c1C (stereo not drawn)	i	i	-14	-0.6	i	i	i	i	i
CCCCCCCC(=O)NNC(=O)c1c(O)c2ccccc2n(CCC)c1=O	i	i	-7	-0.25	i	i	i	i	i
COc1cc(-c2nc(C(=O)NC3CCCCC3)cc3c2[nH]c2ccccc23)cc(OC)c1OC	i	i	-11	0.57	i	i	.	.	.
COc1ccc(NC(=S)Nc2ccccc2OC)c(OC)c1	i	i	-13	1.6	i	i	.	.	.
COc1ccc(/C=C/C(=O)OCC(=O)NC(C)CCc2ccccc2)cc1 (stereo not drawn)	.	.	.	.	i	.	.	.	.
COc1ccc(C)cc1NC1=C(Cl)C(=O)N(C2CCCCC2)C1=O	i	-17*	-10	0.43	i	i	64%*	i	44%*
CCOc1ccc(NC(=O)c2ccco2)cc1	i	i	2	0.03	i	i	.	.	.
CCOC(=O)c1cc2c(ccn2C)n1Cc1ccc(C#N)cc1	i	-8.3*	-12	-1.8	i	i	37%*	i	30%*
C(=N\N1CCN(Cc2ccccc2)CC1)/c1ccccc1	i	i	-6	0.14	i	i	.	.	.
O=c1[nH]c2cc(F)ccc2c2ccc(F)cc12	.	.	.	.	i	.	.	.	.
CCN(CC(=O)Nc1ccc(OC)cc1)C(=O)c1ccc2[nH]c3c(c2c1)CC(C)CC3 (stereo not drawn)	.	.	.	.	i	.	.	.	.
CCn1c(=O)c2cc(C(=O)N(C)CC(OC)OC)sc2c2ccccc21	i	i	-8	0.68	i	i	.	.	.
O=C(CN(C(=O)CNC(=O)c1ccco1)c1ccccc1F)NC1CCCCC1	i	i	-2	-0.85	i	i	.	.	.
COCc1nc2ccccc2n1Cc1cccc(C)c1	i	i	-7	-0.4	i	i	.	.	.
O=C(NCc1ccccc1)C1=C[C@H](C2CCCCC2)C[C@H](OCCCCO)O1	i	i	-7	-0.55	i	i	i	i	i
Cc1nc(NC(=O)c2ccccc2)sc1-c1csc(NCCc2ccccc2)n1	i	-8.7*	-7	1.4	i	i	32%*	i	i
O=C(NCc1ccco1)c1cccc2c1C(=O)c1ccc(/C=C/c3ccccc3)cc1S2(=O)=O	.	.	.	.	i	.	.	.	.
COc1ccc(C(=O)NNC(=S)NC(=O)c2cccs2)cc1	i	-9.1*	-8	0.69	i	i	i	i	i
CCN(CC(=O)Nc1cc(Cl)ccc1C)C(=O)Cc1sc(C)nc1-c1ccc(F)cc1	i	-9.8*	-15	-1.3	-9.7*	i	i	i	30%*
CCC1(c2ccccc2)NC(=O)N(CC(=O)NNC(=O)c2ccc(F)cc2)C1=O (stereo not drawn)	.	.	.	.	i	.	.	.	.
SMILES	KCNQ1 block	KCNK9 inh	hERG protect	Kir21 inh	KCNK3 inh	KCNQ1 act	KCNK9 block conf	Kir2-1 spec	KCNK9 uninduced
COc1cc(CN(C)CC2CCCN(CCc3ccccc3F)C2)cc(Cl)c1OC (stereo not drawn)	i	i	-4	-4.9*	i	i	i	i	i
Cc1cc(C)c(C)c(S(=O)(=O)N(C)C2CCN(C)CC2)c1C	i	i	-2	-0.15	i	i	.	.	.
Cc1ccc(NC2(c3nnnn3-c3c(C)cccc3C)CCCCC2)cc1	i	-8.9*	-6	0.74	i	i	48%*	i	44%*
Cc1ccc(S(=O)(=O)NCCCNS(=O)(=O)c2ccccc2Br)cc1	.	.	.	.	i	.	.	.	.
O=C(O)C1OC(C(=O)O)C(C(=O)O)C1C(=O)O (stereo not drawn)	.	.	.	.	i	.	.	.	.
Fc1ccc(C2c3[nH]c4ccccc4c3CCN2Cc2ccoc2)cc1 (stereo not drawn)	i	i	-9	-1.7	i	i	i	i	i
O=S(=O)(c1cccc2cccnc12)N1CCN(Cc2ccc3c(c2)OCO3)CC1	i	i	0	-0.55	i	i	i	i	i
Nc1cc(=O)[nH]c(SCC(=O)Nc2cccc(S(=O)(=O)N3CCCCC3)c2)n1	.	.	.	.	i	.	.	.	.
CC(C)(C)n1nnnc1C(c1ccc(C(F)(F)F)cc1)N(Cc1ccc(F)cc1)Cc1ccco1 (stereo not drawn)	i	-10*	-5	1.2	i	i	42%*	i	31%*
COc1ccc(C(=O)COC(=O)Cn2cnc3ccccc3c2=O)c(OC)c1	i	i	-8	0.25	i	i	.	.	.
COC(=O)CN1C(c2ccc(Cl)cc2)=Nc2ccc(Cl)cc2C1c1ccccc1 (stereo not drawn)	i	-10*	-12	-0.83	i	i	32%*	i	42%*
C=CCn1c(NS(=O)(=O)c2ccccc2)c(S(=O)(=O)c2ccc(C)cc2)c2nc3ccccc3nc21	i	i	-6	-0.53	i	i	.	.	.
CC(Oc1cccc(Br)c1)C(=O)NNC(=O)CCNC(=O)c1ccccc1Cl (stereo not drawn)	.	.	.	.	i	.	.	.	.
CC1Cc2ccccc2N1C(=O)CCn1c(=O)sc2ccccc21 (stereo not drawn)	i	i	-10	-3.7	i	i	i	i	i

Bioassay records (PubChem BioAssay)
